# This is a sample that favours compounds with a hit; in the whole collection about 2.5% have one here.
# N-glyco inh: N-linked glycosylation inhibition | hit rate 0.23% among 360,000 | reporter increase, % at 12.5 µM | D54 ERlucT glycosylation luciferase reporter, 24 h; percent of 100 nM tunicamycin response;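 active = mean luciferase reporter signal, scaled so untreated is 0 and the glycosylation-blocking control 100, at or above a set limit in every replicate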;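 also: luciferase carries N-glycosylation sites so blocking glycosylation raises the light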
# PAX8 reporter: inhibitors of PAX8 transcriptional activity in RMG-I cells; inhibition, % at 12.6 µM; AID 652154; RMG-I TPO-luciferase reporter, SteadyGlo, 24 h; hit rate 1.2% among 360,000;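 active = mean replicate inhibition at least 60% with every replicate also reaching 60%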;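 also: luciferase light reporting Pax8 driven TPO promoter activity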
# AF4-AF9 inh: inhibitors of human MLL-AF4/AF9 interaction. hit rate 0.47% among 350,000. P42568. inhibition, % at 10 µM. AlphaScreen, biotin-AF4 peptide binding to FLAG-AF9. AID 651704;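 active = every replicate reaching a set inhibition limit, whatever the replicate mean, cut at about 25% in these data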
# Target sequence (P42568 whole entry, looked up): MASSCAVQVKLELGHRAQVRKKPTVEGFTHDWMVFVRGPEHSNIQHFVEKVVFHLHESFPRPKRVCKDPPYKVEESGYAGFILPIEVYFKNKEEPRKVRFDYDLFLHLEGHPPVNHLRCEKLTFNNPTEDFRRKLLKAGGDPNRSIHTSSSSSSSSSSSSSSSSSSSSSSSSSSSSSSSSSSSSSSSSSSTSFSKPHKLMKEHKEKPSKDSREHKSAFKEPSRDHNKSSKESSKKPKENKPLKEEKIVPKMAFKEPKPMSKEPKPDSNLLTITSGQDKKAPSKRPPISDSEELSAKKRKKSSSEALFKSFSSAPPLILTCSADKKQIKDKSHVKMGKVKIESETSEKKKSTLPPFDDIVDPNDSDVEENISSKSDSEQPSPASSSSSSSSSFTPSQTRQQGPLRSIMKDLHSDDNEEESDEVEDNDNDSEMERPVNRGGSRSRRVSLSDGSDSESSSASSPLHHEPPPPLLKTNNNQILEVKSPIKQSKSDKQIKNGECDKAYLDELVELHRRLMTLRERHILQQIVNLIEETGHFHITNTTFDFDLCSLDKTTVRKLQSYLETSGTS
# FN deposition inh: fibronectin deposition inhibition | AH1F fibroblasts, Alexa488-fibronectin deposition fluorescence, overnight | inhibition, % at 12.6 µM | hit rate 0.086% among 350,000 | AID 743247;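 active = mean inhibition across replicates of 30% or more, regardless of how many single replicates reach that level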
#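 test system = AH1F fibroblasts assembling fluorescent fibronectin matrix | quantity = 10000 AH1F cells per well | buffer or medium = DMEM plus 2% serum, read in PBS | doses = single dose, pinned | incubation = 1 h cell attachment, overnight exposure to compound and label | detection = fluorescence at 485 nm excitation, 525 nm emission | read-out basis = inhibition from reduced deposited-fibronectin fluorescence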
# HIV Env fusion: blocks HIV Env-driven cell-cell fusion. HeLa-JRFL Env/CEM21 cell fusion, luciferase. inhibition, % at 12.3 µM. hit rate 1.1% among 360,000. AID 651610;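 active = mean replicate inhibition score of at least 50 and every replicate individually at or above 50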
# EWS-Fli inh: inhibitors of EWS/Fli oncoprotein transcriptional activity | A673 NR0B1-luciferase reporter, viability-normalised | inhibition, % at 12.6 µM | hit rate 0.67% among 350,000;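 active = mean inhibition of at least 50% after viability correction, with every replicate also passing that limit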;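 also: firefly luciferase signal divided by Alamar Blue viability fluorescence both relative to DMSO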
# Hits are given with their value; – = inactive; ? = inconclusive; · = no result shown.
SMILES,N-glyco inh,PAX8 reporter,AF4-AF9 inh,FN deposition inh,HIV Env fusion,EWS-Fli inh
CO[C@H]1CN(C)C(=O)c2ccc(NC(=O)C3CCCCC3)cc2OC[C@@H](C)NC[C@H]1C,·,–,–,–,·,–
O=C(/C=C/c1cccs1)NC(=S)NNC(=O)c1ccccc1O,–,89,–,–,?,52
CCN(CC(O)Cn1c2ccccc2c2ccccc21)S(=O)(=O)c1ccc(C)cc1 (stereo not given),–,–,·,·,56,·
CCCn1cnc2cc(NCc3cccc(OC)c3O)ccc21,–,·,·,–,–,·
Fc1ccccc1C1c2[nH]c3ccccc3c2CCN1Cc1cccn1-c1ncccn1 (stereo not given),–,–,27,–,–,–
C=CCNC(=O)[C@H]1[C@@H]2C(=O)O[C@@H](c3ccccc3)[C@@H](c3ccccc3)N2[C@@H](c2ccccc2OCCO)[C@]12C(=O)N(C(=O)OCCOC)c1ccccc12,·,81.7,–,·,–,–
Cc1noc(C)c1NC(=O)Nc1ccc2c(c1)C(=O)N([C@@H](C)CO)C[C@H](C)[C@@H](CN(C)S(=O)(=O)c1ccc(F)cc1)OCCCC[C@H](C)O2,·,–,–,·,–,–
Cc1ccc(NC(=O)c2ccc(S(=O)(=O)N(C)c3ccccc3)cc2)cc1S(=O)(=O)N1CCOCC1,–,65,–,–,·,–
CC[C@]12c3[nH]c4ccc(Cl)cc4c3CCN1C(=O)[C@@H](CC(=O)NC/C=C(\C)CCC=C(C)C)C[C@@H]2C(=O)N1CCN(C(=O)C2CC2)CC1,–,75,–,–,–,–
COCC(=O)Nc1ccc2c(c1)OC[C@H](C)N(C(=O)Cc1cccnc1)C[C@@H](C)[C@H](OC)CN(C)C2=O,·,·,–,–,·,–
CN1CCC(NC(=O)c2cccc(Oc3ccccc3)c2)CC1,–,·,–,–,–,–
N#Cc1c(Cl)nsc1NN,–,–,51,·,–,–
Cc1ccc(-c2csc(=Nc3cccnc3)n2CCCn2ccnc2)cc1C,–,–,37,–,?,–
CNC[C@H]1Oc2c(NC(=O)Nc3ccccc3)cccc2C(=O)N([C@H](C)CO)C[C@@H]1C,·,73,–,–,·,–
O=C(CCNC(=O)c1ccc([N+](=O)[O-])cc1)Nc1cccc(S(=O)(=O)N2CCCCC2)c1,–,–,–,–,–,–
COc1cc(C(=O)N/N=C(\C)c2ccc3c(c2)OCO3)cc(OC)c1OC,34.0,–,–,–,–,–
Clc1ccc(Nc2nnc(-c3ccc4c(c3)OCO4)o2)cc1,·,–,–,–,–,–
C[C@H](CO)N1C[C@H](C)[C@H](CN(C)Cc2ccc(C(F)(F)F)cc2)Oc2ccc(NC(=O)CCCCCC(=O)Nc3ccccc3N)cc2C1=O,·,?,–,·,·,–
C[C@@H]1CCCCO[C@H](CN(C)C(=O)Cc2ccccc2)[C@@H](C)CN([C@H](C)CO)C(=O)c2cc(NS(=O)(=O)c3ccc(F)cc3)ccc2O1,·,–,–,·,·,–
CC(=O)c1sc(=S)n(-c2ccccc2)c1C,–,–,–,–,–,–
Cc1noc(C)c1COc1ccc(C(=O)NNC(=O)c2ccccc2)cc1,–,–,–,–,–,–
CCOC(=O)CNC(=S)N(Cc1cccs1)C1CCCC1,–,–,·,–,–,·
O=c1[nH]c(CSc2nc(-c3ccccc3)cs2)nc2ccccc12,–,–,·,–,–,·
C[C@H](CO)N1C[C@H](C)[C@@H](CN(C)C(=O)c2cccc(F)c2)Oc2ncc(-c3cncnc3)cc2C1=O,·,·,–,·,–,–
CC1=NNC(=O)/C1=C\c1cn(-c2ccccc2)nc1-c1ccccc1,–,–,–,·,–,82
SMILES,N-glyco inh,PAX8 reporter,AF4-AF9 inh,FN deposition inh,HIV Env fusion,EWS-Fli inh
OCCCN=C1CCCc2c1[nH]c1ccc(Cl)cc21,–,–,–,–,57,–
O=c1oc2ccccc2cc1-c1cn2ccccc2n1,–,71,–,–,–,85
Cc1ccc(S(=O)(=O)N(C)C[C@H]2Oc3ccc(NS(C)(=O)=O)cc3C(=O)N([C@@H](C)CO)C[C@@H]2C)cc1,·,·,–,–,–,–
NC(=O)CSc1nnc(-c2ccccn2)n1Cc1ccco1,–,–,–,–,–,–
O=C(C1CCC1)N1CC2(C1)[C@@H](c1ccccc1)[C@H](CO)N2C(=O)CC1CC1,·,·,–,·,·,–
CCC(=O)N(C)C[C@@H]1Oc2cc(C3=CCCC3)ccc2S(=O)(=O)N([C@H](C)CO)C[C@H]1C,·,·,–,·,–,–
Cc1cc(CN(C)C(=O)c2cc(COc3ccc4ncccc4c3)on2)on1,–,91.2,–,–,–,–
CC(C)(C)C(=O)N1CCN(c2ccc(NC(=O)c3ccc([N+](=O)[O-])o3)cc2)CC1,–,101,–,–,–,54
COc1ccc(CN(C)C[C@@H]2OCCCC[C@H](C)Oc3ccc(NS(=O)(=O)c4cn(C)cn4)cc3C(=O)N([C@H](C)CO)C[C@H]2C)cc1,·,–,–,·,–,–
COc1ccccc1N/C(N)=N/c1nc(CSc2ccc(C)cc2)cc(=O)[nH]1,–,·,·,–,67,·
CCCCn1c(=O)[nH]c(=O)c2c1nc(Cn1ncc(Cl)c(Cl)c1=O)n2CCC,–,96.9,–,–,–,–
CNC[C@H]1OCCCC[C@H](C)Oc2ccc(NC(=O)C3CCCCC3)cc2C(=O)N([C@H](C)CO)C[C@@H]1C,·,–,–,·,–,–
Cc1nc(-c2ccc3c(c2)OCO3)cs1,–,–,·,–,–,·
CC(=O)N1[C@H](CO)[C@@H](c2ccccc2)C12CN(C(=O)c1ccccc1)C2,·,–,–,·,·,–
C[C@H](CO)N1C[C@H](C)[C@H](CN(C)C(=O)Nc2ccc(C(F)(F)F)cc2)Oc2c(NS(C)(=O)=O)cccc2C1=O,·,–,–,·,·,–
CCCCCCNC(=O)CNC(=S)N(Cc1cccs1)C1CCCCC1,–,–,–,–,59,–
Cc1ccc(CNS(=O)(=O)c2ccc(-c3cnc(C4CC4)o3)cc2)cc1,–,–,–,–,–,–
CC(C(=O)O)c1ccc(N2Cc3ccccc3C2=O)cc1 (stereo not given),–,–,–,–,–,51
CCN(CC)S(=O)(=O)c1cc(NC(=O)Cn2ncc(Cl)c(Cl)c2=O)ccc1C,–,93.0,–,–,–,–
